# FAK inh – FAK kinase inhibitors, primary screen, biochemical | Focal adhesion kinase 1 (Homo sapiens), Q05397 | biochemical FAK kinase activity assay | inhibition, %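 (tested at 7 µM)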 | actives 0.84% (n = 97,000) | AID 727, 2007; in the data active = inhibition above about 19%;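 also: 0% = DMSO and 100% = reference compound high control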
# Target sequence (Q05397 whole entry, looked up): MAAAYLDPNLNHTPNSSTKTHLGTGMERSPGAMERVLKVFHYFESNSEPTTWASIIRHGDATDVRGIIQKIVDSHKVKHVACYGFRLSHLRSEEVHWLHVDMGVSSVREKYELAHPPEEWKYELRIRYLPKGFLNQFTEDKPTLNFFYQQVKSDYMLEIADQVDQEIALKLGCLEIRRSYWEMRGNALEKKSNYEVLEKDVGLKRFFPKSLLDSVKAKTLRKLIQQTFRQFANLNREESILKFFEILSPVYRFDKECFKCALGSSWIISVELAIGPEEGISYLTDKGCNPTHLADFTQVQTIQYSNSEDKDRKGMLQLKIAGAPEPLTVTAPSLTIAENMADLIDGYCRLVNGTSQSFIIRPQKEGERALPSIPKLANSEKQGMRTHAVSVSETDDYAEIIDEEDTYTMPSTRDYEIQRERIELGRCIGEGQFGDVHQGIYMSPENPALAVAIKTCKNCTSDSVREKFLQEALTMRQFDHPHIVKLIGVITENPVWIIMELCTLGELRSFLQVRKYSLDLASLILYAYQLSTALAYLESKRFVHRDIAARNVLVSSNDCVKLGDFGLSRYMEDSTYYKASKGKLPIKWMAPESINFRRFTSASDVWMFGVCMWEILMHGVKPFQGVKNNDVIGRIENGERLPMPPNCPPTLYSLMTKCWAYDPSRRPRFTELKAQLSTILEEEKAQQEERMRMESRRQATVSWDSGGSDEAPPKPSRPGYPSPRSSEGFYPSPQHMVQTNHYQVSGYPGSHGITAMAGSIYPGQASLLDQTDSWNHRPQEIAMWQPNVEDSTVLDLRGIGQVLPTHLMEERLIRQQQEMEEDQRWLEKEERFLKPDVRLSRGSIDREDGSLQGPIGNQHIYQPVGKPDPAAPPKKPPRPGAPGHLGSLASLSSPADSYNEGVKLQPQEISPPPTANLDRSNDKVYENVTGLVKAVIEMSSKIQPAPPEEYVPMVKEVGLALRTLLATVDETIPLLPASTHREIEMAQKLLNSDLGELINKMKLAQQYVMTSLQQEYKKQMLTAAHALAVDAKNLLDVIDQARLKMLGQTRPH
# PLK1 inh – human PLK1 kinase inhibitors, primary screen, biochemical, TR-FRET; actives 0.53% (n = 97,000); Serine/threonine-protein kinase PLK1 (Homo sapiens), P53350; inhibition, % at 10 µM; recombinant PLK1 kinase, TR-FRET peptide phosphorylation;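 active = inhibition of 50% or more in the single-concentration screen; inactive = inhibition below 50%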;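 also: 0% = DMSO max control and 100% = H-89 dihydrochloride min control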
# HIV Rev-RRE inh – HIV-1 Rev-RRE binding inhibitors, primary screen, biochemical, FRET, protein-RNA interaction; P05866; Rev peptide-RRE RNA binding; inhibition, % at 8 µM; actives 0.79% (n = 97,000);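 active = inhibition above the screen-wide mean plus 3 SD, cut at about 35% in these data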;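 also: 0% = median DMSO wells and 100% = median Neomycin B control wells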
#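 Assay system: labelled RRE RNA duplex and labelled Rev peptide / Medium: HEPES pH 7.5 salt buffer with EDTA / Reagent: labelled Rev peptide / Schedule: 5 + 15 min at 25 °C / Signal: FRET, excitation 480 nm, emission 540 nm donor and 671 nm acceptor / Benchmarks: DMSO and neomycin B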
# PLK1 PBD inh – Plk1 polo box domain binding inhibitors, primary screen, biochemical, fluorescence polarization; inhibition, %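 (tested at about 20 µM)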; Serine/threonine-protein kinase PLK1 (Homo sapiens), P53350; Plk1 PBD phosphopeptide binding; actives 0.13% (n = 97,000); in the data active = inhibition above about 34%, passing the limit was not always enough
# Cav3 T inh – Cav3.2 calcium influx blockers – cell-based, Fluo-4 calcium fluorescence, FDSS, MLSMR library, primary screen; Cav3.2-expressing cells; hits give low values; B-score at 10 µM; AID 449739, 2010; actives 4% (n = 100,000);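 active = single-dose well whose peak fluorescence ratio is a statistical outlier from its plate by either plate-standardised score or position-corrected B-score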
# EphB4 ephrin blk – EphB4-ephrin-B2 interaction antagonists, primary screen, biochemical, TNYL-RAW peptide probe, fluorescence polarization. inhibition, % at 7 µM. EphB4 LBD / TNYL-RAW-Alexa532 peptide. Ephrin type-B receptor 4 (Homo sapiens), P54760. actives 0.15% (n = 97,000);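 active = inhibition above the screen-wide mean inhibition plus 3 SD, cut at about 15% in these data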;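 also: 0% = DMSO wells and 100% = excess unlabeled TNYL-RAW peptide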
# An asterisk follows results filed as active; . = not tested or not shown; [ ] = another dose, or the depositor's remark. Compounds with a hit are over-represented: about 5.3% of the library has one in this group of screens.
SMILES,FAK inh,PLK1 inh,HIV Rev-RRE inh,PLK1 PBD inh,Cav3 T inh,EphB4 ephrin blk
Cc1nn(-c2ccccc2)c(Cl)c1C(=O)Nc1nnc(C2CCCCC2)s1,1.4,-23.3,-3.5,1.0,-4.39*,-8.9
CCn1c(SC(C)C)nnc1-c1cc(-c2ccccc2)sc1N,1.3,-9.7,-6.8,2.1,-3.66*,-4.7
O=C1Nc2ccc(Cl)cc2[C@@](C#CC2CC2)(C(F)(F)F)O1,.,.,.,.,-5.24*,.
COC(=O)c1cc(CSc2nnc(NC3CCCCC3)s2)oc1C,3.4,-15.0,5.8,-5.6,-2.64,-2.0
NC(=O)[C@@H]1CCCNc2c(F)cc([N+](=O)[O-])cc2C(=O)N[C@@H](CCC(=O)O)C(=O)N[C@@H](CO)C(=O)N1,.,.,.,.,0.771,.
O=C(Nc1ccccc1)c1cccc(N2C(=O)CCC2=O)c1,0.8,0.6,2.6,1.8,.,0.6
Cc1ccc(CNC(=O)c2cc(-c3ccccc3)nn2CC2CC(c3cccc([N+](=O)[O-])c3)=NO2)cc1 (centres undefined),.,.,.,.,-0.841,.
CN1CCN(CC(=O)Nc2nc(-c3ccccc3)cs2)CC1,-2.5,-5.2,0.8,18.6,.,-6.1
c1nc(N2CCCCC2)c2[nH]cnc2n1,.,.,.,.,0.528,.
CCCCc1ccc(C2C(C#N)=C(N)SC(N)=C2C#N)s1,0.3,-14.7,66.0*,-3.5,2.32,-1.5
Cc1cc(C)n(-c2ccc(C(=O)OCC(=O)c3ccc(Br)s3)cc2)n1,18.7,-6.0,15.7,2.7,-1.85,8.6
Cc1nn(Cc2ccc(Cl)c(Cl)c2)c(C)c1NC(=O)c1cn(-c2ccccc2)nc1-c1ccccc1,2.3,-13.1,0.6,7.0,-5.09*,-3.0
Cn1c(-c2cccc(Br)c2)cnc1NCc1cccnc1,1.1,10.2,2.4,-8.2,0.362,7.0
CCN(C(=O)Cn1c(=O)n(Cc2ccccc2)c(=O)c2ccccc21)c1cccc(C)c1,-0.1,1.8,2.8,-5.1,-6.38*,-3.5
Cc1ccc(C)c(-n2c(SCC(=O)Nc3nonc3C)nnc2-c2ccoc2C)c1,4.5,-6.0,10.5,8.5,-5.96*,6.5
Cc1ccc(NS(=O)(=O)c2cc(C(=O)NCCSc3ccc(C)cc3)ccc2C)cc1,2.7,2.6,5.4,22.4,-4.43*,0.5
CC(C)(C)OC(=O)N[C@@H](Cc1ccccc1)[C@H](O)c1ccco1,.,.,.,.,0.00432,.
Cc1cc(C)c(C(=O)COC(=O)[C@H](C)Nc2ccc(C(F)(F)F)cc2[N+](=O)[O-])c(C)c1,-0.1,-12.5,14.0,12.5,-4.37*,-3.3
Nc1c(C(=O)C2CC2)sc2nc(-c3ccccc3)cc(C(F)(F)F)c12,0.6,-29.2,111.6*[fluorescence artefact?],17.5,-6.19*,2.1
O=C1CC(N2CCN(c3ccccn3)CC2)C(=O)N1CC(c1ccccc1)c1ccccc1 (centres undefined),0.1,-8.8,9.3,-7.7,-6.29*,4.4
O=C(O[C@H]1[C@H](Oc2ccccc2COC(=O)C2(O)C=CCCC2=O)O[C@H](CO)[C@@H](O)[C@@H]1O)c1ccccc1 (some centres undefined),.,.,.,.,-4.45*,.
Oc1ccc(-c2nc3ccccn3c2NCc2ccco2)cc1,-1.5,-18.8,6.1,-7.8,0.108,0.7
COc1ccc(-n2c(Cc3cccn3C)nnc2SCC(=O)Nc2nccs2)cc1,.,.,.,.,-5.96*,.
COc1cccc(C2NC(=O)N(CCCC(=O)O)C(C)=C2C(=O)OCc2ccccc2)c1 (centres undefined),.,.,.,.,0.887,.
Cc1cccc(-c2noc(CN(C(=O)C34CC5CC(CC(C5)C3)C4)C(C)C)n2)c1,-2.5,-6.8,1.3,4.0,-0.334,6.5
SMILES,FAK inh,PLK1 inh,HIV Rev-RRE inh,PLK1 PBD inh,Cav3 T inh,EphB4 ephrin blk
CC(C)(C)c1ccc(C(=O)NNC(=O)Cc2cccc3ccccc23)cc1,-0.6,-0.1,2.4,14.6,-4.17*,3.1
CCn1c2ccccc2c2cc(NC(=O)c3ccc(Br)o3)ccc21,-2.4,5.2,75.8*,-15.0,-0.976,3.2
N#CC(/C(=N/S(=O)(=O)c1cccs1)c1ccccc1)c1nc2ccccc2[nH]1 (centres undefined),-7.8,-11.2,-3.7,5.5,.,1.0
c1ccc(-c2oc3ncnc(NCCCN4CCOCC4)c3c2-c2ccccc2)cc1,17.0,-3.3,0.8,-35.5,0.0441,-4.5
Cc1n(CC(O)COC2CCCCC2)c2ccccc2[n+]1C (centres undefined),0.9,-5.6,6.5,-15.1,0.679,-0.4
O=C(NCC(=O)N(Cc1ccccc1)C(C(=O)NC1CCCC1)c1ccncc1)c1ccco1 (centres undefined),1.2,-10.0,2.6,14.2,-0.00455,-4.2
COc1ccc(CN(CC(=O)NCC2CCCO2)C(=O)CNS(=O)(=O)c2ccc(C)cc2)cc1 (centres undefined),-6.4,-4.2,3.3,18.4,-0.229,-2.7
COc1ccc(C(=O)c2cnc3ccccc3c2-c2ccccc2)cc1,-6.0,-5.8,9.2,-23.5,-2.87,2.0
O=C(CNC(=O)c1cccs1)c1ccc(F)cc1,-0.3,-16.6,6.0,-16.8,-0.000431,-1.8
CCCCCCC1CCC(C(=O)NC(CCSC)C(=O)NC(C(=O)OC)C(C)C)CC1 (centres undefined),-0.4,-5.7,-3.2,-2.5,-6.78*,0.9
O=C(O)c1ccc2c(c1)C(=O)N(c1cc(C(=O)O)ccc1Br)C2=O,.,.,.,.,0.0597,.
COC(=O)C1=NN(C(=O)c2ccc(Cl)cc2)C(O)(c2ccccc2)C1 (centres undefined),8.1,-19.4,15.4,-1.6,-2.12,-0.3
O=C(C1=C[C@H](c2ccccc2)C[C@H](OCCCCO)O1)N1CCOCC1,.,.,.,.,0.666,.
Cc1ccccc1N1C(=O)c2ccccc2N2C(=O)c3ccccc3C12 (centres undefined),-0.4,-9.1,1.9,-26.1,-4.31*,0.8
O=C(O)CCC(=O)Nc1nnc(C(F)(F)F)s1,1.4,-9.7,6.3,14.3,0.922,2.1
CCSc1ncc(Cl)c(C(=O)N(Cc2ccc(N(C)C)cc2)C2CCS(=O)(=O)C2)n1 (centres undefined),2.0,-1.6,-3.1,14.7,3.48*,0.9
CCCCC1(C)OC(=O)C(=Cc2ccc(N(CC)CC)cc2)C(=O)O1 (centres undefined),-0.2,-12.4,86.8*[fluorescence artefact?],-18.4,-0.76,-11.7
Cc1ccc(C(=O)CSc2nnc(CNc3ccc(C)cc3C)n2Cc2ccco2)cc1,8.0,-7.8,7.8,1.1,-9.75*,3.8
O=C(CSc1ccc2ccccc2n1)N1CCC(c2noc3ccc(F)cc23)CC1,2.1,-10.1,6.8,-24.0,-6.46*,7.9

# Screening data (PubChem)
